pEC50: −log10 of the molar value.
Tests used:
[1] = system: DU-145; assay: Growth inhibition of human DU145 cells after 48 hrs by sulforhodamine B assay; format: functional; details: DU-145, 48 h
Summary of the method: (§1)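 NCI 60-cell-line screen. Compounds tested at five 10-fold dilutions from 10^-4 to 10^-8 M. Cells exposed for the last 48 h of a 72 h incubation, growth estimated by sulforhodamine B protein assay. GI50 is the concentration giving 50% growth inhibition. Values beyond the tested range are expressed as greater or lesser than the extreme concentration.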

[2] = system: T47D; assay: Growth inhibition of human T47D cells after 48 hrs by sulforhodamine B assay; format: functional
[3] = Growth inhibition of human COLO205 cells after 48 hrs by sulforhodamine B assay; format: functional; details: COLO 205, 48 h; summary of the method: as §1
[4] = system: SK-OV-3; assay: Growth inhibition of human SKOV3 cells after 48 hrs by sulforhodamine B assay; format: functional; details: SK-OV-3, 48 h
[5] = system: HCT-15; assay: Growth inhibition of human HCT15 cells after 48 hrs by sulforhodamine B assay; format: functional; details: HCT-15, 48 h; summary of the method: as §1
[6] = Growth inhibition of human HOP92 cells after 48 hrs by sulforhodamine B assay; format: functional; details: HOP-92, 48 h; summary of the method: as §1
[7] = system: MDA-MB-468; assay: Growth inhibition of human MDA-MB-468 cells after 48 hrs by sulforhodamine B assay; format: functional; details: MDA-MB-468, 48 h; summary of the method: as §1
[8] = system: ACHN; assay: Growth inhibition of human ACHN cells after 48 hrs by sulforhodamine B assay; format: functional; summary of the method: as §1
[9] = system: KM12; assay: Growth inhibition of human KM12 cells after 48 hrs by sulforhodamine B assay; format: functional; details: KM12, 48 h; summary of the method: as §1
[10] = system: MDA-MB-231; assay: Growth inhibition of human MDA-MB-231 cells after 48 hrs by sulforhodamine B assay; format: functional; details: MDA-MB-231, 48 h; summary of the method: as §1
[11] = system: IGROV-1; assay: Growth inhibition of human IGROV1 cells after 48 hrs by sulforhodamine B assay; format: functional; details: IGROV-1, 48 h; summary of the method: as §1
[12] = system: SN12C; assay: Growth inhibition of human SN12C cells after 48 hrs by sulforhodamine B assay; format: functional
[13] = Growth inhibition of human NCI-ADR-RES cells after 48 hrs by sulforhodamine B assay; format: functional; summary of the method: as §1
[14] = system: U-251; assay: Growth inhibition of human U251 cells after 48 hrs by sulforhodamine B assay; format: functional; details: U-251, 48 h
[15] = Growth inhibition of human RXF393 cells after 48 hrs by sulforhodamine B assay; format: functional; details: RXF 393, 48 h
[16] = system: SNB-75; assay: Growth inhibition of human SNB75 cells after 48 hrs by sulforhodamine B assay; format: functional; details: SNB-75, 48 h
[17] = system: HCT-116; assay: Growth inhibition of human HCT116 cells after 48 hrs by sulforhodamine B assay; format: functional; details: HCT-116, 48 h; summary of the method: as §1
[18] = Growth inhibition of human LOXIMVI cells after 48 hrs by sulforhodamine B assay; format: functional; details: LOX IMVI; summary of the method: as §1
[19] = system: MT4; assay: Antiproliferative activity against human MT4 cells after 96 hrs by MTT assay; format: functional, cell-based; details: MT4, 96 h
Summary of the method: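 Exponentially growing MT-4 cells (CD4+ human T-cells carrying integrated HTLV-1 genome), seeded at 1×10^5 cells/mL in RPMI-1640 with 10% FCS and antibiotics. Serial dilutions of compound (DMSO stock 100 mM, diluted in medium), 37 °C, 5% CO₂, 96 h. Viability read by MTT. 50% inhibition versus untreated controls by linear regression. Mean ± SD of three independent determinations.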

[20] = system: SF-268; assay: Growth inhibition of human SF268 cells after 48 hrs by sulforhodamine B assay; format: functional; details: SF-268, 48 h
[21] = system: HT-29; assay: Growth inhibition of human HT-29 cells after 48 hrs by sulforhodamine B assay; format: functional; details: HT-29, 48 h; summary of the method: as §1
[22] = system: NCI-H522; assay: Growth inhibition of human NCI-H522 cells after 48 hrs by sulforhodamine B assay; format: functional; details: NCI-H522, 48 h; summary of the method: as §1
[23] = system: SNB-19; assay: Growth inhibition of human SNB19 cells after 48 hrs by sulforhodamine B assay; format: functional; details: SNB-19, 48 h
[24] = Growth inhibition of human MOLT4 cells after 48 hrs by sulforhodamine B assay; format: functional; details: MOLT-4, 48 h; summary of the method: as §1
[25] = Growth inhibition of human RPMI8226 cells after 48 hrs by sulforhodamine B assay; format: functional; details: RPMI-8226, 48 h
[26] = system: A549; assay: Growth inhibition of human A549 cells after 48 hrs by sulforhodamine B assay; format: functional; details: A549, 48 h; summary of the method: as §1
[27] = system: PC-3; assay: Growth inhibition of human PC3 cells after 48 hrs by sulforhodamine B assay; format: functional; details: PC-3, 48 h
[28] = system: HOP-62; assay: Growth inhibition of human HOP62 cells after 48 hrs by sulforhodamine B assay; format: functional; details: HOP-62, 48 h; summary of the method: as §1
[29] = system: A498; assay: Growth inhibition of human A498 cells after 48 hrs by sulforhodamine B assay; format: functional; details: A498, 48 h; summary of the method: as §1
[30] = system: MDA-MB-435; assay: Growth inhibition of human MDA-MB-435 cells after 48 hrs by sulforhodamine B assay; format: functional; details: MDA-MB-435, 48 h; summary of the method: as §1
[31] = system: CAKI-1; assay: Growth inhibition of human CAKI-1 cells after 48 hrs by sulforhodamine B assay; format: functional; details: CAKI-1, 48 h; summary of the method: as §1
[32] = system: Malme-3M; assay: Growth inhibition of human MALME-3M cells after 48 hrs by sulforhodamine B assay; format: functional; summary of the method: as §1
[33] = system: K562; assay: Growth inhibition of human K562 cells after 48 hrs by sulforhodamine B assay; format: functional; details: K562, 48 h; summary of the method: as §1
[34] = system: OVCAR-4; assay: Growth inhibition of human OVCAR4 cells after 48 hrs by sulforhodamine B assay; format: functional; details: OVCAR-4, 48 h; summary of the method: as §1
[35] = system: SK-MEL-5; assay: Growth inhibition of human SK-MEL-5 cells after 48 hrs by sulforhodamine B assay; format: functional; details: SK-MEL-5, 48 h
[36] = system: HL-60(TB); assay: Growth inhibition of human HL-60(TB) cells after 48 hrs by sulforhodamine B assay; format: functional; details: HL-60, 48 h
Summary of the method: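 NCI 60-cell-line screen, HL-60(TB) included. Compound given at five 10-fold dilutions from 10^-4 to 10^-8 M. Cells exposed for the last 48 h of a 72 h incubation. Growth or viability estimated by sulforhodamine B protein assay. GI50 is the concentration giving 50% growth inhibition. Values outside the tested range are reported as greater or less than the highest or lowest concentration.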

[37] = system: UACC-257; assay: Growth inhibition of human UACC257 cells after 48 hrs by sulforhodamine B assay; format: functional; details: UACC-257, 48 h
[38] = system: NCI-H322M; assay: Growth inhibition of human NCI-H322M cells after 48 hrs by sulforhodamine B assay; format: functional; summary of the method: as §1
[39] = system: SW-620; assay: Growth inhibition of human SW620 cells after 48 hrs by sulforhodamine B assay; format: functional; details: SW-620, 48 h
[40] = system: SK-MEL-2; assay: Growth inhibition of human SK-MEL-2 cells after 48 hrs by sulforhodamine B assay; format: functional; details: SK-MEL-2, 48 h
[41] = system: TK-10; assay: Growth inhibition of human TK10 cells after 48 hrs by sulforhodamine B assay; format: functional; details: TK-10, 48 h
[42] = Growth inhibition of human BT549 cells after 48 hrs by sulforhodamine B assay; format: functional; details: BT-549, 48 h; summary of the method: as §1

`CC(=O)/C(=C\c1c(-c2ccccc2)[nH]c2ccccc12)S(=O)(=O)c1ccccc1` showed a GI50 [1] of 3000 nM, a GI50 [2] of 1400 nM and a GI50 [3] of 1700 nM. For the same compound, the GI50 [4] was 2900 nM, the GI50 [5] was 836 nM and the GI50 [6] was 5900 nM. For the same compound, the GI50 [7] was 1700 nM, the GI50 [8] was 1800 nM and the GI50 [9] was 1000 nM. For the same compound, the GI50 [10] was 1700 nM, the GI50 [11] was 1500 nM and the GI50 [12] was 1900 nM. The GI50 [13] was 520 nM, the GI50 [14] was 1200 nM and the GI50 [15] was 1300 nM. The GI50 [16] was 1700 nM, the GI50 [17] was 754 nM and the GI50 [18] was 1400 nM. It also gave a pEC50 [19] of 6.40, a GI50 [20] of 3400 nM and a GI50 [21] of 589 nM. The GI50 [22] was 1300 nM, the GI50 [23] was 6100 nM and the GI50 [24] was 1600 nM. The GI50 [25] was 2200 nM, the GI50 [26] was 7200 nM and the GI50 [27] was 2500 nM. For the same compound, the GI50 [28] was 1200 nM, the GI50 [29] was 2000 nM and the GI50 [30] was 295 nM. For the same compound, the GI50 [31] was 2400 nM, the GI50 [32] was 2100 nM and the GI50 [33] was 442 nM. For the same compound, the GI50 [34] was 3700 nM, the GI50 [35] was 832 nM and the GI50 [36] was 1700 nM. For the same compound, the GI50 [37] was 2200 nM, the GI50 [38] was 6100 nM and the GI50 [39] was 778 nM. It also gave a GI50 [40] of 1400 nM, a GI50 [41] of 3800 nM and a GI50 [42] of 1900 nM.
